Laboratory results from ChEMBL document CHEMBL2375271, “Antiproliferative Homoisoflavonoids and Bufatrienolides from Urginea depressa” (J Nat Prod, 2013).

Legend:
[1] = Cytotoxicity against human H522-T1 cells assessed as growth inhibition after 96 hrs by CellTiter-Glo luminescence assay; assay type: functional, cell-based; settings: H522-T1, 96 h
In short: (§1)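 Antiproliferative activity was determined against the A2058 melanoma and H522-T1 lung cancer cell lines.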

A2058 [2] = assay: Cytotoxicity against human A2058 cells assessed as growth inhibition after 96 hrs by CellTiter-Glo luminescence assay; assay type: functional, cell-based; settings: A2058, 96 h; in short: as §1
A2780 [3] = assay: Cytotoxicity against human A2780 cells assessed as growth inhibition; assay type: functional, cell-based
In short: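 Drug-sensitive A2780 human ovarian cancer cell line; antiproliferative activity determined per a previously described protocol.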

A2780 [4] = assay: Selectivity ratio of IC50 for human A2780 cells to IC50 for human H522-T1 cells; assay type: functional
A2058 [5] = assay: Selectivity ratio of IC50 for human A2780 cells to IC50 for human A2058 cells; assay type: functional

In the case of C[C@]12CC[C@H]3[C@@H](CCC4=C[C@@H](O[C@@H]5O[C@H](CO)[C@@H](O)[C@H](O)[C@H]5O)CC[C@@]43C=O)[C@@]1(O)CC[C@@H]2c1ccc(=O)oc1, the IC50 [1] is reported as 34 nM, the IC50 (A2058 [2]) is reported as 48 nM and the IC50 (A2780 [3]) is reported as 24 nM.

In the case of COc1cc2c(c(OC)c1OC)C(=O)[C@@](O)(Cc1ccc3c(c1)OCO3)CO2 [URGINEANIN D], the IC50 [1] is reported as 430 nM, the IC50 (A2058 [2]) is reported as 380 nM and the IC50 (A2780 [3]) is reported as 350 nM.

CC[C@]1(O)C[C@@H]2CN(CCc3c([nH]c4ccccc34)[C@@](C(=O)OC)(c3cc4c(cc3OC)N(C)[C@H]3[C@@](O)(C(=O)OC)[C@H](OC(C)=O)[C@]5(CC)C=CCN6CC[C@]43[C@@H]65)C2)C1 [VINBLASTINE] gave an IC50 [1] of 5.2 nM and an IC50 (A2058 [2]) of 3.7 nM.

Molecule COc1ccc(C[C@H]2COc3cc(OC)c(OC)c(OC)c3C2=O)cc1 has an IC50 [1] of 740 nM, an IC50 (A2058 [2]) of 690 nM and an IC50 (A2780 [3]) of 1350 nM.

For C[C@@H]1O[C@@H](O[C@H]2[C@@H](O)[C@H](O[C@@H]3C=C4CC[C@@H]5[C@H](CC[C@]6(C)[C@@H](c7ccc(=O)oc7)CC[C@]56O)[C@@]4(C)CC3)O[C@@H](C)[C@@H]2O[C@@H]2O[C@H](CO)[C@@H](O)[C@H](O)[C@H]2O)[C@H](O)[C@H](O)[C@H]1O, the IC50 [1] was 110 nM, the IC50 (A2058 [2]) was 180 nM and the IC50 (A2780 [3]) was 111 nM.

COc1cc2c(c(OC)c1OC)C(=O)[C@@](O)(Cc1ccc(O)cc1)CO2 gave an IC50 [1] of 6780 nM, an IC50 (A2058 [2]) of over 10000 nM and an IC50 (A2780 [3]) of 3400 nM.

In the case of COc1ccc(C[C@H]2COc3cc(O)cc(O)c3C2=O)cc1, the IC50 [1] is reported as over 10000 nM, the IC50 (A2058 [2]) is reported as over 10000 nM and the IC50 (A2780 [3]) is reported as 23000 nM.

In the case of COc1cc2c(c(OC)c1OC)C(=O)[C@@H](Cc1ccc3c(c1)OCO3)CO2 [URGINEANIN E], the IC50 [1] is reported as over 10000 nM, the IC50 (A2058 [2]) is reported as over 10000 nM and the IC50 (A2780 [3]) is reported as 1440 nM.

For COc1ccc(C[C@@]2(O)COc3cc(OC)c(OC)c(OC)c3C2=O)cc1, the “Ratio IC50” value (A2780 [4]) was 5, the IC50 [1] was 71 nM and the “Ratio IC50” value (A2058 [5]) was 5. It also gave an IC50 (A2058 [2]) of 68 nM and an IC50 (A2780 [3]) of 320 nM.

With C[C@@H]1O[C@@H](O[C@H]2[C@@H](O)[C@H](O[C@@H]3C=C4CC[C@@H]5[C@H](CC[C@]6(C)[C@@H](c7ccc(=O)oc7)CC[C@]56O)[C@@]4(C=O)CC3)O[C@@H](C)[C@@H]2O[C@@H]2O[C@H](CO)[C@@H](O)[C@H](O)[C@H]2O)[C@H](O)[C@H](O)[C@H]1O the IC50 [1] was 51 nM, the IC50 (A2058 [2]) was 76 nM and the IC50 (A2780 [3]) was 41 nM.

For CC(=O)O[C@@H]1C[C@]2(O)[C@@H]3CCC4=C[C@@H](O[C@@H]5O[C@H](CO)[C@@H](O)[C@H](O)[C@H]5O)CC[C@]4(C=O)[C@H]3CC[C@]2(C)[C@H]1c1ccc(=O)oc1, the IC50 [1] was 44 nM, the IC50 (A2058 [2]) was 60 nM and the IC50 (A2780 [3]) was 11 nM.
